Results as given in ChEMBL document CHEMBL1275368, “Synthesis and evaluation of pyrazolone compounds as SARS-coronavirus 3C-like protease inhibitors” (Bioorg Med Chem, 2010).
The source made the active and inactive calls. The rule behind the calls is not given here.

Legend:
[1] = biological target: Replicase polyprotein 1ab (Severe acute respiratory syndrome-related coronavirus) (UniProt P0C6X7); assay: Inhibition of SARS coronavirus 3C-like protease at 50 uM by fluorescence plate reader analysis
Method in brief: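 Stored recombinant SARS-CoV 3CLpro at –70 °C in Tris/NaCl/EDTA/β-ME/DTT buffer. Screened compounds at 50 μM; those inhibiting >50% went on to the follow-up run.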

[2] = biological target: Genome polyprotein (Coxsackievirus B3 (strain Nancy)) (UniProt P03313); assay: Inhibition of coxsackievirus B3 3C protease at 50 uM by fluorescence plate reader analysis
Chain of Genome polyprotein (Coxsackievirus B3 (strain Nancy)) (P03313 whole entry): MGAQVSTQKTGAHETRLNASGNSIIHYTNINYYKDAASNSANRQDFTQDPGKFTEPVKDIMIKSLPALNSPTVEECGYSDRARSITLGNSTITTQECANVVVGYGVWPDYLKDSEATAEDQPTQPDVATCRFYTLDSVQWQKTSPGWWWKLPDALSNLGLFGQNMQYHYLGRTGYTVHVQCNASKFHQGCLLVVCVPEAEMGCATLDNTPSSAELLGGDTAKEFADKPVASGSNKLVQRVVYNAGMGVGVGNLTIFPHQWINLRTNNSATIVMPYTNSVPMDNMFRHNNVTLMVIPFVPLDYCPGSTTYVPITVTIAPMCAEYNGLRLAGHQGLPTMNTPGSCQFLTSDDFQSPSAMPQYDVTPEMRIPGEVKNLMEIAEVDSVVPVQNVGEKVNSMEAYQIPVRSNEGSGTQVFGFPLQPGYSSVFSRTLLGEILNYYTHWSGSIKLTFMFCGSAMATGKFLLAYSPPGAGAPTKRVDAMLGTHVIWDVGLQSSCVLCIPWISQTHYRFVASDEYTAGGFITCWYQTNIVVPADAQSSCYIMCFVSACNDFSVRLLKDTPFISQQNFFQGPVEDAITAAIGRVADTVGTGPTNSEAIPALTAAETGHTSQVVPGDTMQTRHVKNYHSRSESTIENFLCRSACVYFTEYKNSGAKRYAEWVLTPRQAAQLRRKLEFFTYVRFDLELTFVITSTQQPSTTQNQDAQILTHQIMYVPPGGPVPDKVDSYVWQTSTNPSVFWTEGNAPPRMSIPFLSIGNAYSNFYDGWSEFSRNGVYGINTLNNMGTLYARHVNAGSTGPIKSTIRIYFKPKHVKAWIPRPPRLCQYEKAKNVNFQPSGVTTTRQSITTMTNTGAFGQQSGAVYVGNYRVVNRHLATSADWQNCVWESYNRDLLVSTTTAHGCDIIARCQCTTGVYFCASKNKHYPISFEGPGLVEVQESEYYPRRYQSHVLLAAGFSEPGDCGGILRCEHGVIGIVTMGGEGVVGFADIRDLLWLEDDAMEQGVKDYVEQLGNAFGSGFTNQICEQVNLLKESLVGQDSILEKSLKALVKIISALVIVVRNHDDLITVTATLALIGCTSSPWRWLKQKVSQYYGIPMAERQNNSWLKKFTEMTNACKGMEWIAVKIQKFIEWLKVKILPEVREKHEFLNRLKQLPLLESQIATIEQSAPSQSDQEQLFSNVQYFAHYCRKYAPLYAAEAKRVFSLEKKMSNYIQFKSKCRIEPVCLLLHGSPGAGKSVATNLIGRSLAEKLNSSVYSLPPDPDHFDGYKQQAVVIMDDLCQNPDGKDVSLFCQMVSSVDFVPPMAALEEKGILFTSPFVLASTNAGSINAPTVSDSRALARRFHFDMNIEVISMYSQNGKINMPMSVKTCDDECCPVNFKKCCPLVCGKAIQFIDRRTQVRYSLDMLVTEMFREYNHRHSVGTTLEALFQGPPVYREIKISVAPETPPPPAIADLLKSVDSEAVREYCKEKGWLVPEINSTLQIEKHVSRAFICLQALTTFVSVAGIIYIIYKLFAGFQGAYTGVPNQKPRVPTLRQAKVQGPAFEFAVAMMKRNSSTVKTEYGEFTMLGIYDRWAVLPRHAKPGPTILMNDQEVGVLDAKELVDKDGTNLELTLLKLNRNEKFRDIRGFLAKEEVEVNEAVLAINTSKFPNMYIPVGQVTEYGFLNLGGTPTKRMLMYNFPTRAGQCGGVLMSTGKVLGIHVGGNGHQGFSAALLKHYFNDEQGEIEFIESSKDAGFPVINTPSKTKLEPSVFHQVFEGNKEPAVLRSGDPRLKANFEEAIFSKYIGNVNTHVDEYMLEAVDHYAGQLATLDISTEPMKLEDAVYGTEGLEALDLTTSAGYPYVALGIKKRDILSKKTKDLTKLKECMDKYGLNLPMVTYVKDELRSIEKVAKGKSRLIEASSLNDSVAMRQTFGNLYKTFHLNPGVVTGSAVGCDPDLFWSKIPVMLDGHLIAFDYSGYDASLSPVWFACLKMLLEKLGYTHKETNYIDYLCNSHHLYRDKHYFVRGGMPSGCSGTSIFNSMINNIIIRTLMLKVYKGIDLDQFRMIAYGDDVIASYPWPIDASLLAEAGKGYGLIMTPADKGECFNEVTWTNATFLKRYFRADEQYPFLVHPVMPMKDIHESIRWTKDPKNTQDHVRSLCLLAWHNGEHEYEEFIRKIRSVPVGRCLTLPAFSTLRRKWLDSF

HEK293 = assay: Cytotoxicity against HEK293 cells at 200 uM after 24 hrs by MTT assay; format: cell-based; conditions: human, hek293, 24 h
Method in brief: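 HEK293 cells seeded at 2×10^5/ml in MEM with 10% FBS at 37 °C and 5% CO2. At 70% confluence, cells were exposed to compound for 24 h. MTT was then added for 4 h at 37 °C. Formazan was dissolved in DMSO after medium removal, and OD at 540 nm was read as cell viability.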

[3] = biological target: Replicase polyprotein 1ab (Severe acute respiratory syndrome-related coronavirus, UniProt P0C6X7); assay: Inhibition of SARS coronavirus 3C-like protease by fluorescence plate reader analysis
Genome polyprotein = Genome polyprotein (Coxsackievirus B3 (strain Nancy), UniProt P03313); assay: Inhibition of coxsackievirus B3 3C protease by fluorescence plate reader analysis
Chain of Genome polyprotein (P03313 1541-1723 limits assumed): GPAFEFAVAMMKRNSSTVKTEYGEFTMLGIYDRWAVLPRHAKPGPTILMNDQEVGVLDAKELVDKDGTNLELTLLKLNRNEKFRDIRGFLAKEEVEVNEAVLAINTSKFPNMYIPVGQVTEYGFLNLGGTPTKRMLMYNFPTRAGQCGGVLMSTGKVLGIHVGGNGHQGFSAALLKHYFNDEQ

COc1cccc(/C=C2\C(=O)N(c3ccccc3)N=C2c2ccccc2)c1
inhibition [1]: inactive
inhibition [2]: inactive
Activity (HEK293): Non-toxic

O=C(O)c1ccc(/C=C2\C(=O)N(c3cccc([N+](=O)[O-])c3)N=C2c2ccccc2)cc1
IC50 [3]: 8.4 µM
IC50 (Genome polyprotein): 9.6 µM
Activity (HEK293): Non-toxic

CN(C)c1ccc(/C=C2\C(=O)N(c3ccccc3)N=C2c2ccccc2)cc1
inhibition [1]: inactive
inhibition [2]: inactive
Activity (HEK293): Non-toxic

CC(=O)Nc1ccc(/C=C2\C(=O)N(c3ccccc3)N=C2c2ccccc2)cc1
inhibition [1]: inactive
inhibition [2]: inactive
Activity (HEK293): Non-toxic

N#Cc1ccc(N2N=C(c3ccccc3)/C(=C/c3ccc(C(=O)O)cc3)C2=O)cc1
IC50 [3]: 5.5 µM
IC50 (Genome polyprotein): 20.8 µM
Activity (HEK293): Non-toxic

O=C(O)c1ccc(/C=C2\C(=O)N(c3cccc(Cl)c3)N=C2c2ccccc2)cc1
IC50 [3]: 10.8 µM
IC50 (Genome polyprotein): 17.3 µM
Activity (HEK293): Non-toxic

O=C(O)c1ccc(/C=C2\C(=O)N(c3ccc(F)cc3)N=C2c2ccccc2)cc1
IC50 [3]: 6.8 µM
IC50 (Genome polyprotein): 22.4 µM
Activity (HEK293): Non-toxic

O=C(O)c1ccc(/C=C2\C(=O)N(c3ccc(OC(F)(F)F)cc3)N=C2c2ccccc2)cc1
IC50 [3]: 42 µM
IC50 (Genome polyprotein): 98.8 µM
Activity (HEK293): Non-toxic

O=C1/C(=C\c2ccc(O)cc2)C(c2ccccc2)=NN1c1ccc(Cl)cc1
inhibition [1]: inactive
inhibition [2]: inactive
Activity (HEK293): Non-toxic

O=C1/C(=C\c2ccccc2)C(c2ccccc2)=NN1c1ccccc1
inhibition [1]: inactive
inhibition [2]: inactive
Activity (HEK293): Non-toxic

CC(C)c1ccc(N2N=C(c3ccccc3)/C(=C/c3ccc(C(=O)O)cc3)C2=O)cc1
inhibition [1]: inactive
inhibition [2]: inactive
Activity (HEK293): Non-toxic

O=C1/C(=C\c2cccc([N+](=O)[O-])c2)C(c2ccccc2)=NN1c1ccccc1
inhibition [1]: inactive
inhibition [2]: inactive
Activity (HEK293): Non-toxic

COc1ccc(/C=C2\C(=O)N(c3ccc(Cl)cc3)N=C2c2ccccc2)cc1
inhibition [1]: inactive
inhibition [2]: inactive
Activity (HEK293): Non-toxic

O=C(O)c1ccc(/C=C2\C(=O)N(c3ccccc3)N=C2c2ccccc2)cc1
IC50 [3]: 18 µM
IC50 (Genome polyprotein): 51.1 µM
Activity (HEK293): Non-toxic

O=C(O)c1ccc(/C=C2\C(=O)N(c3ccc(Cl)cc3)N=C2c2ccccc2)cc1
IC50 [3]: 13.9 µM
IC50 (Genome polyprotein): 25 µM
Activity (HEK293): Non-toxic

COc1ccc(N2N=C(c3ccccc3)/C(=C/c3ccc(C(=O)O)cc3)C2=O)cc1
IC50 [3]: 12 µM
IC50 (Genome polyprotein): 16.6 µM
Activity (HEK293): Non-toxic

CC(C)(C)c1ccc(N2N=C(c3ccccc3)/C(=C/c3ccc(C(=O)O)cc3)C2=O)cc1
inhibition [1]: inactive
inhibition [2]: inactive
Activity (HEK293): Non-toxic

O=C1/C(=C\c2ccccc2)C(c2ccccc2)=NN1c1ccc(Cl)cc1
inhibition [1]: inactive
inhibition [2]: inactive
Activity (HEK293): Non-toxic

O=C1/C(=C\c2ccc(Cl)cc2)C(c2ccccc2)=NN1c1ccc(Cl)cc1
inhibition [1]: inactive
inhibition [2]: inactive
Activity (HEK293): Non-toxic

O=C(O)c1ccc(/C=C2\C(=O)N(c3ccc(Cl)c(Cl)c3)N=C2c2ccccc2)cc1
IC50 [3]: 24.3 µM
IC50 (Genome polyprotein): 126 µM
Activity (HEK293): Non-toxic

CC(=O)Nc1ccc(/C=C2\C(=O)N(c3ccc(Cl)cc3)N=C2c2ccccc2)cc1
inhibition [1]: inactive
inhibition [2]: inactive
Activity (HEK293): Non-toxic
